# Legend:
# Nucleic Acid [1] = assay: Ratio of drug level in striatum to hippocampus in cynomolgus monkey at 185 to 259 MBq, iv measured at 40 mins by micro PET image analysis; format: ADME, organism-based, Macaca fascicularis; conditions: in vivo
# In short: (§1)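 Adult male cynomolgus macaques (~4–6 kg), three independent PET studies per tracer on a microPET Focus 220. Animals fasted 12 h and anesthetized with ketamine (10 mg/kg) plus glycopyrrolate (0.13 mg/kg) i.m. A 10 min positioning transmission scan and a 45 min attenuation transmission scan were run, then a 3 h dynamic emission scan after venous tracer injection. Regional TACs came from ROIs, expressed as SUV (body weight, injected dose).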
# Nucleic Acid [2] = assay: Ratio of drug level in striatum to cortex in Sprague-Dawley rat at 1.48 to 2.22 MBq, iv measured at 5 to 30 mins by gamma counting analysis; format: ADME, organism-based; conditions: in vivo
# In short: (§2)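 Striatum, cerebellum and cortex obtained by gross dissection from Sprague-Dawley rats (250 - 400 g, n=4 per time point) after tail-vein injection of 1.48 - 2.22 MBq under isoflurane anesthesia. Tissues weighed and gamma-counted with an injectate standard to give %ID/g; ratios taken from striatal versus non-target uptake.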
# Bone [3] = assay: Biodistribution in Sprague-Dawley rat bone at 1.48 to 2.22 MBq, iv measured at 60 mins by gamma counting analysis; format: ADME, organism-based, Bone element; conditions: in vivo, 1 h
# In short: (§3)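 Male Sprague-Dawley rats (250 - 400 g), tail-vein injection of 1.48 - 2.22 MBq radiotracer under 2.5% isoflurane in oxygen; n=4 per time point, euthanized at 5, 30 and 60 min p.i. Brain regions obtained by gross dissection; peripheral tissues collected. Samples weighed, gamma-counted against a diluted-injectate standard; %ID/g calculated.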
# Putamen = assay: Drug uptake in cynomolgus monkey putamen at 185 to 259 MBq, iv measured over 180 mins by micro PET image analysis; format: ADME, organism-based, Macaca fascicularis; conditions: in vivo, 3 h
# In short: (§4)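 Adult male cynomolgus macaques (~4–6 kg), three studies per tracer, fasted 12 h. Induction with ketamine 10 mg/kg plus glycopyrrolate 0.13 mg/kg i.m. Transmission scans of 10 min for positioning and 45 min for attenuation correction, then a 3 h dynamic microPET emission scan after venous injection of 185 - 259 MBq. ROI time-activity curves expressed as SUV (body weight and injected dose).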
# Brain [4] = assay: Biodistribution in Sprague-Dawley rat brain at 1.48 to 2.22 MBq, iv measured at 30 mins by gamma counting analysis; format: ADME, organism-based; conditions: in vivo, 0.5 h; in short: as §3
# [5] = Metabolic stability in cynomolgus monkey plasma assessed as compound remaining at 185 to 259 MBq, iv measured at 2 mins by HPLC analysis; format: ADME, organism-based, Macaca fascicularis; conditions: read-out: Stability
# In short: (§5)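 Arterial blood (~1.5 mL) drawn at 2, 15, 30, 60 and 90 min p.i. into heparinized syringes, then centrifuged to plasma. Plasma deproteinated with 2 parts ice-cold methanol. Extract run on C-18 HPLC, MeCN/0.1 M ammonium formate pH 4.5, 0.9 mL/min, UV 254 nm. 1-min fractions over 16 min were well-counted and decay-corrected; parent percentage taken from recovered activity.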
# Blood [6] = assay: Biodistribution in Sprague-Dawley rat blood at 1.48 to 2.22 MBq, iv measured at 30 mins by gamma counting analysis; format: ADME, organism-based; conditions: in vivo, 0.5 h; in short: as §3
# Bone [7] = assay: Biodistribution in Sprague-Dawley rat bone at 1.48 to 2.22 MBq, iv measured at 30 mins by gamma counting analysis; format: ADME, organism-based, Bone element; conditions: in vivo, 0.5 h; in short: as §3
# Striatum = assay: Biodistribution in Sprague-Dawley rat striatum at 1.48 to 2.22 MBq, iv measured at 30 mins by gamma counting analysis; format: ADME, organism-based; conditions: in vivo, 0.5 h; in short: as §3
# Liver [8] = assay: Biodistribution in Sprague-Dawley rat liver at 1.48 to 2.22 MBq, iv measured at 30 mins by gamma counting analysis; format: ADME, organism-based; conditions: in vivo, 0.5 h; in short: as §3
# Rattus norvegicus [9] = assay: Biodistribution in Sprague-Dawley rat fat tissue at 1.48 to 2.22 MBq, iv measured at 60 mins by gamma counting analysis; format: ADME, organism-based, Adipose tissue; conditions: in vivo, 1 h; in short: as §3
# Blood [10] = assay: Biodistribution in Sprague-Dawley rat blood at 1.48 to 2.22 MBq, iv measured at 60 mins by gamma counting analysis; format: ADME, organism-based; conditions: in vivo, 1 h; in short: as §3
# Brain [11] = assay: Biodistribution in Sprague-Dawley rat brain at 1.48 to 2.22 MBq, iv measured at 60 mins by gamma counting analysis; format: ADME, organism-based; conditions: in vivo, 1 h; in short: as §3
# Blood [12] = assay: Biodistribution in Sprague-Dawley rat blood at 1.48 to 2.22 MBq, iv measured at 5 mins by gamma counting analysis; format: ADME, organism-based; conditions: in vivo; in short: as §3
# Kidney [13] = assay: Biodistribution in Sprague-Dawley rat kidney at 1.48 to 2.22 MBq, iv measured at 5 mins by gamma counting analysis; format: ADME, organism-based; conditions: in vivo; in short: as §3
# Nucleic Acid [14] = assay: Ratio of drug level in striatum to white matter in cynomolgus monkey at 185 to 259 MBq, iv measured at 40 mins by micro PET image analysis; format: ADME, organism-based, Macaca fascicularis; conditions: in vivo; in short: as §1
# [15] = Ratio of drug level in striatum to cerebellum in Sprague-Dawley rat at 1.48 to 2.22 MBq, iv measured at 5 to 30 mins by gamma counting analysis; format: ADME, organism-based; conditions: in vivo; in short: as §2
# Nucleic Acid [16] = assay: Ratio of drug level in striatum to frontal in cynomolgus monkey at 185 to 259 MBq, iv measured at 40 mins by micro PET image analysis; format: ADME, organism-based, Macaca fascicularis; conditions: in vivo; in short: as §1
# Liver [17] = assay: Biodistribution in Sprague-Dawley rat liver at 1.48 to 2.22 MBq, iv measured at 5 mins by gamma counting analysis; format: ADME, organism-based; conditions: in vivo; in short: as §3
# Kidney [18] = assay: Biodistribution in Sprague-Dawley rat kidney at 1.48 to 2.22 MBq, iv measured at 60 mins by gamma counting analysis; format: ADME, organism-based; conditions: in vivo, 1 h; in short: as §3
# Nucleic Acid [19] = assay: Ratio of drug level in striatum to midbrain region in cynomolgus monkey at 185 to 259 MBq, iv measured at 40 mins by micro PET image analysis; format: ADME, organism-based, Macaca fascicularis, Brain; conditions: in vivo; in short: as §1
# [20] = Metabolic stability in cynomolgus monkey plasma assessed as compound remaining at 185 to 259 MBq, iv measured at 90 mins by HPLC analysis; format: ADME, organism-based, Macaca fascicularis; conditions: read-out: Stability; in short: as §5
# Caudate = assay: Drug uptake in cynomolgus monkey caudate at 185 to 259 MBq, iv measured over 180 mins by micro PET image analysis; format: ADME, organism-based, Macaca fascicularis, Caudate nucleus; conditions: in vivo, 3 h; in short: as §4
# Bone [21] = assay: Biodistribution in Sprague-Dawley rat bone at 1.48 to 2.22 MBq, iv measured at 5 mins by gamma counting analysis; format: ADME, organism-based, Bone element; conditions: in vivo; in short: as §3
# Plasma = assay: Retention time of the compound in cynomolgus monkey plasma at 185 to 259 MBq, iv by HPLC analysis; format: ADME, organism-based, Macaca fascicularis; in short: as §5
# Brain [22] = assay: Biodistribution in Sprague-Dawley rat brain at 1.48 to 2.22 MBq, iv measured at 5 mins by gamma counting analysis; format: ADME, organism-based; conditions: in vivo; in short: as §3
# Nucleic Acid [23] = assay: Ratio of drug level in striatum to occipital in cynomolgus monkey at 185 to 259 MBq, iv measured at 40 mins by micro PET image analysis; format: ADME, organism-based, Macaca fascicularis; conditions: in vivo; in short: as §1
# Nucleic Acid [24] = assay: Ratio of drug level in striatum to cerebellum in cynomolgus monkey at 185 to 259 MBq, iv measured at 40 mins by micro PET image analysis; format: ADME, organism-based, Macaca fascicularis; conditions: in vivo; in short: as §1
# [25] = Metabolic stability in cynomolgus monkey plasma assessed as compound remaining at 185 to 259 MBq, iv measured at 60 mins by HPLC analysis; format: ADME, organism-based, Macaca fascicularis; conditions: read-out: Stability; in short: as §5
# Kidney [26] = assay: Biodistribution in Sprague-Dawley rat kidney at 1.48 to 2.22 MBq, iv measured at 30 mins by gamma counting analysis; format: ADME, organism-based; conditions: in vivo, 0.5 h; in short: as §3
# Muscle tissue [27] = assay: Biodistribution in Sprague-Dawley rat muscle at 1.48 to 2.22 MBq, iv measured at 5 mins by gamma counting analysis; format: ADME, organism-based; conditions: in vivo; in short: as §3
# Rattus norvegicus [28] = assay: Biodistribution in Sprague-Dawley rat fat tissue at 1.48 to 2.22 MBq, iv measured at 30 mins by gamma counting analysis; format: ADME, organism-based, Adipose tissue; conditions: in vivo, 0.5 h; in short: as §3
# Muscle tissue [29] = assay: Biodistribution in Sprague-Dawley rat muscle at 1.48 to 2.22 MBq, iv measured at 30 mins by gamma counting analysis; format: ADME, organism-based; conditions: in vivo, 0.5 h; in short: as §3
# [30] = Metabolic stability in cynomolgus monkey plasma assessed as compound remaining at 185 to 259 MBq, iv measured at 15 mins by HPLC analysis; format: ADME, organism-based, Macaca fascicularis; conditions: read-out: Stability; in short: as §5
# Nucleic Acid [31] = assay: Ratio of drug level in striatum to temporal region in cynomolgus monkey at 185 to 259 MBq, iv measured at 40 mins by micro PET image analysis; format: ADME, organism-based, Macaca fascicularis; conditions: in vivo; in short: as §1
# Liver [32] = assay: Biodistribution in Sprague-Dawley rat liver at 1.48 to 2.22 MBq, iv measured at 60 mins by gamma counting analysis; format: ADME, organism-based; conditions: in vivo, 1 h; in short: as §3
# [33] = Metabolic stability in cynomolgus monkey plasma assessed as compound remaining at 185 to 259 MBq, iv measured at 30 mins by HPLC analysis; format: ADME, organism-based, Macaca fascicularis; conditions: read-out: Stability; in short: as §5
# Muscle tissue [34] = assay: Biodistribution in Sprague-Dawley rat muscle at 1.48 to 2.22 MBq, iv measured at 60 mins by gamma counting analysis; format: ADME, organism-based; conditions: in vivo, 1 h; in short: as §3
# Rattus norvegicus [35] = assay: Biodistribution in Sprague-Dawley rat fat tissue at 1.48 to 2.22 MBq, iv measured at 5 mins by gamma counting analysis; format: ADME, organism-based, Adipose tissue; conditions: in vivo; in short: as §3
smiles,measurement,setting,value
Cn1cc(-c2ccncc2)c(-c2ccc(OCc3cc(OCC[18F])c4ccccc4n3)cc2)n1,Ratio,Nucleic Acid [1],> 3
same,Ratio,Nucleic Acid [2],> 2
same,Drug uptake,Bone [3],0.142 % ID/g
same,Drug uptake,Putamen,Active
same,Drug uptake,Brain [4],0.078 % ID/g
same,remaining at 2 min,[5],98%
same,Drug uptake,Blood [6],0.226 % ID/g
same,Drug uptake,Bone [7],0.091 % ID/g
same,Drug uptake,Striatum,Active
same,Drug uptake,Liver [8],6.98 % ID/g
same,Drug uptake,Rattus norvegicus [9],0.259 % ID/g
same,Drug uptake,Blood [10],0.215 % ID/g
same,Drug uptake,Brain [11],0.101 % ID/g
same,Drug uptake,Blood [12],0.362 % ID/g
same,Drug uptake,Kidney [13],2.2 % ID/g
same,Ratio,Nucleic Acid [14],> 3
same,Ratio,[15],> 2
same,Ratio,Nucleic Acid [16],> 3
same,Drug uptake,Liver [17],6.88 % ID/g
same,Drug uptake,Kidney [18],0.765 % ID/g
same,Ratio,Nucleic Acid [19],> 3
same,remaining at 1.5 h,[20],57%
same,Drug uptake,Caudate,Active
same,Drug uptake,Bone [21],0.189 % ID/g
same,Retention_time,Plasma,10.5 min
same,Drug uptake,Brain [22],0.118 % ID/g
same,Ratio,Nucleic Acid [23],> 3
same,Ratio,Nucleic Acid [24],> 3
same,remaining at 1 h,[25],75%
same,Drug uptake,Kidney [26],1.055 % ID/g
same,Drug uptake,Muscle tissue [27],0.247 % ID/g
same,Drug uptake,Rattus norvegicus [28],0.302 % ID/g
same,Drug uptake,Muscle tissue [29],0.134 % ID/g
same,remaining at 0.25 h,[30],93%
same,Ratio,Nucleic Acid [31],> 3
same,Drug uptake,Liver [32],3.29 % ID/g
same,remaining at 0.5 h,[33],90%
same,Drug uptake,Muscle tissue [34],0.132 % ID/g
same,Drug uptake,Rattus norvegicus [35],0.213 % ID/g
